Shown are actives, neighbours in structure and some others; about 3.1% of the full set was active somewhere.
KCNK9 inh: human KCNK9 channel inhibition; B-score at 10 µM; Q9NPC2; 1.2% of 310,000 active; HEK293 KCNK9, FluxOR thallium flux fluorescence; hits give low values; AID 488922;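 active = ratio B-score over 3 SD below the library mean, with starting fluorescence within 5 SD of its mean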;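 also: negative B-score means less thallium flux so channel inhibition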
KCNK3 block: human KCNK3 channel inhibition, primary screen; CHO-KCNK3 thallium flux, FluxOR fluorescence; hits give low values; B-score at 10 µM; 0.84% of 340,000 active;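 active = B-score under library mean minus 4 SD, starting fluorescence ratio at most library mean plus 5 SD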;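 also: more negative B-score means stronger inhibition of thallium flux through KCNK3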
Target sequence (O14649 whole entry, looked up): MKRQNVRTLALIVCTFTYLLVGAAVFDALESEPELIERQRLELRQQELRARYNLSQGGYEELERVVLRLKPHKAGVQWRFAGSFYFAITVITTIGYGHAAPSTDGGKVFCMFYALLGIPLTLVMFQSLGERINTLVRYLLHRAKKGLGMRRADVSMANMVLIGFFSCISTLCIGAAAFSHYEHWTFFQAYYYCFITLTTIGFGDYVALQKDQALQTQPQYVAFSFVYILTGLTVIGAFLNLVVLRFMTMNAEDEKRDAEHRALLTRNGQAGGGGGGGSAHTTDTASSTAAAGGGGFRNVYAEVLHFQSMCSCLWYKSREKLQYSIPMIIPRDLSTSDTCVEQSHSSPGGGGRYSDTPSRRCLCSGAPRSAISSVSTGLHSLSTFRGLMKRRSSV
hERG rescue: hERG (human) protection from proarrhythmic block; activation (rescue from dofetilide block), less the hit threshold, % at 10 µM; CHO-hERG, FluxOR thallium flux, dofetilide IC70 present; 0.51% of 310,000 active; Q12809; AID 1511;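 active = activation above the mean of controls blocked by dofetilide plus 5 SD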;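 also: thallium influx through hERG after potassium depolarization seen as dye fluorescence rise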
KCNQ1 pot: potentiates or activates the human KCNQ1 potassium channel; P51787; CHO-K1 KCNQ1, thallium flux FluxOR fluorescence; hits give high values; B-score at 10 µM; 0.35% of 310,000 active;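 active = fluorescence ratio B-score, a plate-corrected score, at least three library SD, with initial intensity B-score within 5 SD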
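Test system: CHO-K1 cells stably expressing KCNQ1 / Medium: assay buffer / Also added: depolarizing K+/Tl+ stimulus, K2SO4 and Tl2SO4 each 12.5 mM in 5x stock / Incubation: 90 min dye loading and 20 min compound exposure, both at room temperature / Signal: thallium influx via FluxOR fluorescence, kinetic imaging / Evaluation: B score of baseline-normalized fluorescence ratio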
KCNQ1 inh: inhibitors of human KCNQ1 potassium channel; 1.3% of 310,000 active; P51787; B-score at 10 µM; CHO-K1 KCNQ1, FluxOR thallium flux fluorescence; hits give high values; AID 2642;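 active = compounds whose thallium flux B-score, printed positive for inhibition, exceeds three library SD while starting fluorescence stays within three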;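 also: channel opened by potassium depolarization with thallium stimulus after 20 min compound exposure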
KCNQ1 inh valid: human KCNQ1 channel inhibition, validation assay; shares compounds with KCNQ1 inh; KCNQ1 cell line, FluxOR thallium flux fluorescence; inhibition, % at 10 µM; 93% of 1,600 active;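 active = primary screen active, with duplicate mean exceeding buffer control mean plus 3 SD of buffer wells, cut at about 28% in these data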
CHO KCNQ1 ctr: activity in parental CHO cells lacking KCNQ1; parental CHO-K1, FluxOR thallium flux fluorescence ratio; hits give low values; zero means no signal rise above baseline; fluorescence ratio (Tl flux) at 10 µM; 21% of 1,600 active; shares compounds with KCNQ1 inh;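 active = mean of duplicate thallium-flux fluorescence ratios in parental host cells more than 5 SD below the buffer control mean, cut at about 0.38 in these data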;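 also: ratio is peak minus minimum fluorescence divided by baseline fluorescence; actives read low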
KCNQ1 APC inh: human KCNQ1 inhibition validated by electrophysiology; shares compounds with KCNQ1 inh; KCNQ1-CHO cells, automated patch clamp current; calls only at 10 µM; 20% of 490 active; AID 624120;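 active = KCNQ1 current drop exceeding 3 SD of negative control wells, seen in both duplicate runs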;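 also: steady state current during a 2 s step from -80 to +40 mV; negative values mean current inhibition and positive values mean potentiation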
KCNQ2 spec: KCNQ1 inhibitor that also blocks rat KCNQ2 channel; 71% of 1,600 active; shares compounds with KCNQ1 inh; AID 651746; inhibition, % at 10 µM; KCNQ2 cells, FluxOR thallium flux fluorescence;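 active = mean percent inhibition of the KCNQ2 thallium signal more than 5 SD above the buffer-only control wells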;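 also: KCNQ2 expressed in CHO cells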
KCNQ1 KCNE1 spec: human KCNQ1/KCNE1 inhibition in KCNQ1 specificity screen; shares compounds with KCNQ1 inh; KCNQ1/KCNE1 cells, FluxOR thallium flux fluorescence; inhibition, % at 10 µM; 77% of 1,600 active;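 active = mean percent inhibition of duplicate wells above the buffer-only control mean plus 3 SD of those controls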
Hits are given with their value; - = inactive; . = no result given; + = active, no number.

SMILES	KCNK9 inh	KCNK3 block	hERG rescue	KCNQ1 pot	KCNQ1 inh	KCNQ1 inh valid	CHO KCNQ1 ctr	KCNQ2 spec	KCNQ1 KCNE1 spec	others
S=C(NCCc1ccccc1)Nc1ccc(Cl)cc1Cl	-	-	-	-	7	34	-	-	-
COc1ccc2[nH]c(=O)c(CN(CCN3CCCC3)C(=O)Nc3ccccc3Cl)cc2c1	-	-	-	-	-	.	.	.	.
CCCCCOc1ccc(/C(C)=N/NC2=NCCN2)cc1	-	-	-	-	-	.	.	.	.
C=C1CC(C(=O)N/N=C/c2ccccc2)C1	-	-	-	-	-	.	.	.	.
O=C(NCC1CCCO1)c1cc(-c2ccc(F)cc2)no1 (configuration not stated)	-	-	-	-	-	.	.	.	.
Cc1nc2cc(NCc3ccccc3O)ccc2n1Cc1ccccc1	-	-	-	-	8	50	-	-	43%
CCN(C(=O)Cc1c(C(=O)O)n(CC)c2ccccc12)c1cccc(C(F)(F)F)c1	-	-	-	-	-	.	.	.	.
Cn1c(Oc2ccc(Cl)cc2)c(C=O)c2ccccc21	-	-	-	-	-	.	.	.	.
Cc1nc(N2CCC(C)CC2)c2c(C)c(C(=O)Nc3ccc4c(c3)OCCO4)sc2n1	-	-	-	-	8	112	-	120%	92%	KCNQ1 APC inh=-
COc1ccc(CNC(=O)c2ccccc2NC(=O)C2=CSCCO2)c(OC)c1	-	-	-	-	-	.	.	.	.
O=C(NCc1ccco1)c1ccccc1Nc1ccc(F)cc1	-	-	-	-	7	105	-	63%	91%	KCNQ1 APC inh=+
CCC(C)NS(=O)(=O)c1ccc(OCC(=O)N2CCC(C)CC2)cc1 (configuration not stated)	-	-	-	-	-	.	.	.	.
CCn1c(Cn2nnc(-c3ccccc3)n2)nnc1SCC(=O)Nc1cccc(C(C)=O)c1	-	-	-	-	-	.	.	.	.
COC(=O)c1ccc(OCCN2CCCCCC2)cc1	-	-	-	-	-	.	.	.	.
O=C1COc2ccc(C(=O)NCc3ccc4c(c3)OCO4)cc2N1	-	-	-	-	7	103.5	-	86.3%	112.5%	KCNQ1 APC inh=+
CCOC(=O)c1cc(C(C)(C)C)oc1CNC(=O)c1c(C)oc2c1CCCC2	-	-	-	-	10	141	-	120%	142%	KCNQ1 APC inh=-
N#CC1=C(N)NC(SCc2ccccc2)=C(C#N)C12CCCC2	-	-	-	-	-	.	.	.	.
CN(C)c1ccc(/C=C(/NC(=O)c2ccccc2Cl)C(=O)NCCN2CCOCC2)cc1	-	-	-	-	-	.	.	.	.
CCC(O)C1CCN(C(=O)c2cc(COc3ccc4ncccc4c3)on2)CC1 (configuration not stated)	-	-	-	-	8	58	-	100%	-
C=CCNc1sc(C(=O)c2ccccc2)c(N)c1-c1nc2ccccc2s1	-	-	-	-	7	57	-	73%	84%
CC1Sc2ccc(S(=O)(=O)N3CCC(C(=O)NCC(C)c4ccccc4)CC3)cc2NC1=O (configuration not stated)	-	-	-	-	7	56	-	-	-
O=C(c1cc(COc2cccc(C(F)(F)F)c2)on1)N1CCC(Oc2cccnc2)CC1	-	-	-	-	8	132	-	96%	85%	KCNQ1 APC inh=-
CC(C)NC(=O)c1ccccc1NS(=O)(=O)c1ccc(Br)s1	-	-	-	-	8	-	-	-	56%
COC(=O)c1cccc(NC(=O)Nc2ccc(Cl)cc2)c1	-	-	-	-	7	44	-	-	-
O=C(c1ccc(C(F)(F)F)cc1)c1c[nH]c(C(=O)NCCCn2ccnc2)c1	-	-	-	-	7	59	-	-	89%
SMILES	KCNK9 inh	KCNK3 block	hERG rescue	KCNQ1 pot	KCNQ1 inh	KCNQ1 inh valid	CHO KCNQ1 ctr	KCNQ2 spec	KCNQ1 KCNE1 spec	others
O=C(O)c1ccc(S(=O)(=O)/N=C2\C=C(Nc3ccccc3F)C(=O)c3ccccc32)cc1	-	-	-	-	-	.	.	.	.
Cc1ccc(C)c(NC(=O)C(Sc2nnc(-c3cccs3)o2)c2ccccc2)c1 (configuration not stated)	.	-	.	.	.	.	.	.	.
COc1ccc(-c2noc3c2-c2nc(-c4ccc(Cl)cc4)sc2CC3)cc1	-	-	-	-	-	.	.	.	.
CCN(CC)S(=O)(=O)c1ccc(Cl)c(C(=O)Nc2cc(C)nn2-c2ccccc2C(F)(F)F)c1	-	.	-	-	-	.	.	.	.
Cc1nc(N2CCOCC2)c2c(C)c(C(=O)Nc3ccccc3Cl)sc2n1	-	-	-	-	-	.	.	.	.
COc1cc(NC(=O)c2ccnnc2)cc(C(=O)Nc2cccc(C(F)(F)F)c2)c1	-	-	-	-	9	92	-	111%	117%
COC(=O)c1cccc(NC(=S)Nc2ccc(Cl)c(Cl)c2)c1	-	-	-	-	8	168	-	-	-	KCNQ1 APC inh=-
O=C(Cn1cc(C(F)(F)F)cc(Cl)c1=O)NCc1ccc(F)cc1	-	-	-	-	-	.	.	.	.
CCOC(=O)c1cnc(SC)nc1Oc1cccc(NS(=O)(=O)c2ccccc2)c1	-	-	-	-	7	56	-	93%	50%
CC(C)c1ccc(NC(=O)CCNC(=O)N2CC(=O)Nc3ccccc32)cc1	-	-	-	-	-	.	.	.	.
O=C(NC1CC1)C1CCN(S(=O)(=O)c2ccc(Cl)c([N+](=O)[O-])c2)CC1	.	-	.	.	.	.	.	.	.
Cc1csc(NC(=O)Nc2cccc(Cl)c2)n1	-	-	-	-	6	70	-	-	93%
CCc1cc2c(=O)c(-c3ccc4c(c3)OCCO4)c(C)oc2cc1OS(C)(=O)=O	-	-	-	-	-	.	.	.	.
COc1ccc(C(=O)c2sc3nc(C)cc(-c4cccs4)c3c2N)cc1	-	-	-	-	6	195.0	0.257	-	-
COc1cccc(O)c1CN1CCCC(C(=O)c2cccc(C(F)(F)F)c2)C1 (configuration not stated)	-	-	-	-	-	.	.	.	.
Cc1nn(-c2ccccc2)c2c1C(c1ccc(F)cc1F)C(C#N)=C(N)O2 (configuration not stated)	-	-	-	-	7	45	-	-	52%
Cc1ccc(Cl)cc1N1CCN(C(=O)CCCn2c(=O)c3cccn3c3cccnc32)CC1	-	-	-	-	6	98	-	107%	177%	KCNQ1 APC inh=-
Cc1ccc(NC(=O)C(c2ccc(Cl)cc2Cl)N2CCCC2)cc1 (configuration not stated)	-7.1	-	-	-	8	92	-	-	152%	KCNQ1 APC inh=+

Bioassay records from PubChem.
